# Data reported in ChEMBL document CHEMBL1154237, “Influenza A (H(1)N(1)) Antiviral and Cytotoxic Agents from Ferula assa-foetida” (J Nat Prod, 2009).
# Experiments:
# [1] = tested on: Influenza A virus; experiment: Antiviral activity against Influenza A virus H1N1 infected in MDCK cells assessed as inhibition of virus-induced cytopathic effect after 3 days by XTT assay; assay type: functional, organism-based; conditions: 72 h
# In short: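 MDCK cells, trypsinized and seeded at 1.0 × 10^5 cells/mL, grown 24 h at 35 °C, 5% CO2 in MEM with 2% FCS plus antibiotics. Virus added for 1 h, then test substances at several concentrations in triplicate. After 3 days at 35 °C, XTT added for 3 h and OD492/OD690 read.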
# [2] = Cytotoxicity against human Hep3B cells after 3 days by MTT assay; assay type: functional, cell-based, Hep 3B2; conditions: 72 h
# In short: (§1)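 Freshly trypsinized cells were seeded at 5000-10 000 cells/well, with compounds added from DMSO stock, and cultured 3 days. Attached cells were then incubated with MTT (0.5 mg/mL, 1 h), solubilized in DMSO, and absorbance read at 550 nm.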
# [3] = tested on: A549; experiment: Cytotoxicity against human A549 cells after 3 days by MTT assay; assay type: functional, cell-based; conditions: A549, 72 h; in short: as §1
# [4] = tested on: MDA-MB-231; experiment: Cytotoxicity against human MDA-MB-231 cells after 3 days by MTT assay; assay type: functional, cell-based; conditions: MDA-MB-231, 72 h; in short: as §1
# [5] = tested on: HepG2; experiment: Cytotoxicity against human HepG2 cells after 3 days by MTT assay; assay type: functional, cell-based; conditions: HepG2, 72 h; in short: as §1
# [6] = tested on: Ca9-22; experiment: Cytotoxicity against human Ca9-22 cells after 3 days by MTT assay; assay type: functional, cell-based; conditions: Ca9-22, 72 h; in short: as §1
# [7] = tested on: MCF7; experiment: Cytotoxicity against human MCF7 cells after 3 days by MTT assay; assay type: functional, cell-based; conditions: MCF7, 72 h; in short: as §1
SMILES,IC50 [1] [µg/mL],IC90 [1] [µg/mL],IC50 [2] [µg/mL],IC50 [3] [µg/mL],IC50 [4] [µg/mL],IC50 [5] [µg/mL],IC50 [6] [µg/mL],IC50 [7] [µg/mL]
CC1=CC(=O)[C@@H]2C(C)(C)C(=O)CC[C@@]2(C)[C@@H]1COc1ccc2ccc(=O)oc2c1,0.32,0.37,–,–,–,–,–,–
C/C(=C\COc1ccc2ccc(=O)oc2c1)CC/C=C(\C)CC[C@@H](O)C(C)(C)O,0.99,2.05,> 20,11,> 20,> 20,> 20,14.3
CC(C)=CCC/C(C)=C/[C@@H](O)C/C(C)=C/COc1ccc2ccc(=O)oc2c1,0.36,0.62,–,–,–,–,–,–
CC(=O)OC(CC=C(C)C)/C(C)=C/[C@@H](O)C/C(C)=C/COc1ccc2ccc(=O)oc2c1 (stereo partly drawn),0.81,1.56,9.82,> 20,> 20,15.6,14.2,> 20
NC12CC3CC(CC(C3)C1)C2 [AMANTADINE],0.92,–,–,–,–,–,–,–
CC1=CC[C@@H]2C(C)(C)[C@@H](O)CC[C@@]2(C)[C@@H]1COc1ccc2ccc(=O)oc2c1 [CONFEROL],0.47,0.83,2.63,9.08,> 20,0.51,6.83,3.38
COc1cccc2c1C(=O)c1c(O)c3c(c(O)c1C2=O)C[C@@](O)(C(=O)CO)C[C@@H]3O[C@H]1C[C@H](N)[C@H](O)[C@H](C)O1 [DOXORUBICIN],–,–,0.41,0.35,–,0.16,0.14,0.43
C=C1CC[C@@H]2C(C)(C)[C@H](O)CC[C@@]2(C)[C@H]1COc1ccc2ccc(=O)oc2c1 [FARNESIFEROL A],0.51,0.64,7.66,15.8,19,14.9,12.1,15.6
C/C(=C\COc1ccc2ccc(=O)oc2c1)CC[C@@H]1C(C)(C)[C@H]2CC[C@]1(C)O2 [FARNESIFEROL C],0.29,0.5,–,–,–,–,–,–
CCC(C)SSC/C=C/OS(C)=O (stereo not drawn) [FOETISULFIDE C],–,–,19.2,9.14,> 20,> 20,16.5,> 20
CC(C)=C1CC[C@H](C)[C@](C)(COc2ccc3ccc(=O)oc3c2)[C@H]1CCC(=O)O [GALBANIC ACID],0.45,–,–,–,–,–,–,–
C[C@@H]1C[C@@H](O)[C@]2(C)[C@@H](C)C(=O)CC[C@H]2[C@]1(C)COc1ccc2ccc(=O)oc2c1 [KAMOLONOL],–,–,17.9,> 20,> 20,> 20,> 20,> 20
CC1=CC(=O)[C@@H]2C(C)(C)[C@H](O)CC[C@@]2(C)[C@@H]1COc1ccc2ccc(=O)oc2c1 [LIGUPERSIN A],0.86,1.75,–,–,–,–,–,–
COC(=O)CC[C@H]1C(=C(C)C)CC[C@H](C)[C@]1(C)COc1ccc2ccc(=O)oc2c1 [METHYL GALBANATE],0.26,–,4.33,> 20,> 20,8.42,19.1,> 20
C=C1CC[C@]2(C)C(C)(C)[C@@H](OC(C)=O)CC[C@]2(C)[C@H]1COc1ccc2ccc(=O)oc2c1 [POLYANTHININ],–,–,5.9,12.3,15.7,10.4,12.7,9.94
COc1cc(C=O)ccc1O [VANILLIN],–,–,> 20,16.4,> 20,> 20,> 20,15.7
